Legend:
[1] = Population pharmacokinetic model; type: in vivo, human; details: for Variability in CL/F explained by albumin: albumin as covariate in the final model
Procedure, shortened: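 Plasma measured by two validated LC/MS methods, combined range 0.1–2500 ng/mL. Inter-individual effects multivariate normal; residual error additive, proportional or mixed. Covariates tested on CL/F and V1/F in two steps. 1000 bootstrap replicates with replacement; 1000-replicate prediction-corrected VPC.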

[2] = tested on: patients with locally advanced or metastatic ALK-positive NSCLC; details: 180 mg qd with a 7-day lead-in at 90 mg qd; crizotinib-refractory patients; cited from earlier work
[3] = tested on: patients with ALK + NSCLC who are ALK inhibitor naive; details: first interim analysis, blinded independent review committee; cited from earlier work
[4] = cited from earlier work
[5] = cited from earlier work; remark: listed apart in the source
[6] = tested on: human plasma proteins; details: cited from earlier work
[7] = cited from earlier work; remark: listed apart in the source
[8] = cited from earlier work; remark: listed apart in the source
[9] = cited from earlier work; remark: listed apart in the source
[10] = cited from earlier work; remark: listed apart in the source
[11] = cited from earlier work; remark: listed apart in the source
[12] = tested on: native EML4-ALK; details: read-out: IC90 for inhibition of native EML4-ALK; cellular assays; cited from earlier work
[13] = tested on: EML4-ALK mutants; details: read-out: IC90 range for EML4-ALK mutants; cellular assays; cited from earlier work
[14] = single oral 180-mg radiolabeled dose, healthy volunteers

COc1cc(N2CCC(N3CCN(C)CC3)CC2)ccc1Nc1ncc(Cl)c(Nc2ccccc2P(C)(C)=O)n1 [brigatinib]
Variability in CL/F explained by albumin [1]: approximately 5%
Variability in CL/F explained by albumin ([1]; listed as Brigatinib): Albumin was included as a covariate on apparent clearance in the final population pharmacokinetic model, explaining approximately 5% of variability in apparent clearance.
Albumin covariate effect on CL/F, bootstrap median (2.5th to 97.5th percentile) ([1]; bootstrap of 1000 replicates): 0.656 (0.474–0.849)
CL/F, bootstrap median (2.5th to 97.5th percentile) ([1]; bootstrap of 1000 replicates): 10.6 (10.2–11.1) L/h
Mean transit time, bootstrap median (2.5th to 97.5th percentile) ([1]; bootstrap of 1000 replicates): 0.9 (0.8–1.0) h
Q1/F, bootstrap median (2.5th to 97.5th percentile) ([1]; bootstrap of 1000 replicates): 12.8 (10.5–16.2) L/h
Q2/F, bootstrap median (2.5th to 97.5th percentile) ([1]; bootstrap of 1000 replicates): 2.46 (1.09–4.76) L/h
V1/F, bootstrap median (2.5th to 97.5th percentile) ([1]; bootstrap of 1000 replicates): 208 (193–219) L
V2/F, bootstrap median (2.5th to 97.5th percentile) ([1]; bootstrap of 1000 replicates): 118 (83.6–147) L
V3/F, bootstrap median (2.5th to 97.5th percentile) ([1]; bootstrap of 1000 replicates): 82.3 (57.6–112) L
No. of transit compartments, bootstrap median ([1]; bootstrap of 1000 replicates, fixed): 2.35 (–)
Inter-individual variability of mean transit time, % (% CV) ([1]; final population PK model): 59 (7.5) %
Mean transit time, model estimate (% CV) ([1]; final population PK model): 0.9 (3.6) h
No. of transit compartments, model estimate ([1]; final population PK model, fixed at the population estimate): 2.35
Mean transit time, model estimate (% CV) ([1]; final population PK model, listed as Brigatinib): 0.9 h
Higher CL/F at 95th percentile of albumin vs median albumin ([1]; predicted, higher than a patient with the median albumin value): ~20%
Lower CL/F at 5th percentile of albumin vs median albumin ([1]; predicted, lower than a patient with the median albumin value): approximately 22%
Median progression-free survival [2]: 16.7 months
12-month event-free rate [3]: 67%
Solubility [4]: high
Permeability [5]: high
Bound to human plasma proteins [6]: approximately 90%
Enzymes metabolizing the remainder to inactive or minor metabolites [7]: primarily by cytochrome P450 (CYP) 3A and CYP2C8
Oral bioavailability [7]: orally bioavailable
Overall radiolabeled dose recovered as unchanged drug [8]: Approximately 50%
Administered dose recovered in feces [8, 14]: approximately 65%
Administered dose recovered in urine [8, 14]: ~25%
Unchanged brigatinib in feces [8, 14]: 41%
Unchanged brigatinib in urine [8, 14]: 86%
Increase in unbound AUC0–∞, severe renal impairment vs normal renal function [9]: approximately twofold
Increase in unbound brigatinib systemic exposure (AUC0–∞), severe hepatic impairment (Child–Pugh C) [10]: approximately 37%
Decrease in maximum plasma concentration following a high-fat meal [11]: 13%
Effect of a high-fat meal on AUC [11]: without a corresponding decrease in AUC
IC90 [12]: 38 nM
IC90 [13]: 22 to 762 nM

From PMC7862202 (Clinical Pharmacokinetics, 2020)
